# Laboratory results reported in ChEMBL document CHEMBL4177770, “Discovery of MK-6169, a Potent Pan-Genotype Hepatitis C Virus NS5A Inhibitor with Optimized Activity against Common Resistance-Associated Substitutions” (J Med Chem, 2018).
# Changes are numbered by the printed parent chain.
# Experiments:
# [1] = Drug level in Wistar Han rat at 100 mg/kg, po measured at 24 hrs by LC/MS method; type: ADME, organism-based; details: in vivo, read-out: Drug uptake
# Procedure, shortened: (§1)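 Single rising oral dose study in fed male Wistar Han rats, dosed PO in 10% TWEEN at the indicated doses. Plasma was obtained by centrifuging the blood, and compound levels were determined by LC/MS.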
# [2] = Resistance ratio of EC90 for NS5A in HCV genotype 3a infected in HuH7 replicon cells to EC90 for NS5A in HCV genotype 1a infected in HuH7 replicon cells; type: cell-based
# [3] = Resistance ratio of EC90 for NS5A L31M mutant in HCV genotype 2b infected in HuH7 replicon cells to EC90 for NS5A in HCV genotype 1a infected in HuH7 replicon cells; type: cell-based
# [4] = Clearance in Beagle dog at 1 mg/kg, iv by LC/MS method; type: ADME, organism-based, Canis lupus familiaris; details: in vivo
# Procedure, shortened: (§2)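 Beagle dogs, two animals per group, dosed IV at 1 mg/kg in 60% PEG200. Plasma was prepared from collected blood by centrifugation, and compound was quantified by LC/MS.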
# [5] = Clearance in Wistar Han rat at 2 mg/kg, iv by LC/MS method; type: ADME, organism-based; details: in vivo
# Procedure, shortened: (§3)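 Male Wistar Han rats, two per group, dosed IV at 2 mg/kg in 60% PEG200. Plasma was obtained by centrifuging the blood, and compound concentrations were measured by LC/MS.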
# [6] = tested on: Hepatitis C virus subtype 1a; assay: Resistance ratio of EC90 for NS5A L31V mutant in HCV genotype 1a infected in HuH7 replicon cells to EC90 for NS5A in HCV genotype 1a infected in HuH7 replicon cells; type: cell-based
# [7] = Drug level in Wistar Han rat at 10 mg/kg, po measured at 24 hrs by LC/MS method; type: ADME, organism-based; details: in vivo, read-out: Drug uptake
# Procedure, shortened: (§4)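 Male Wistar Han rats, two per dosing group, dosed orally at 10 mg/kg in 10% TWEEN. Plasma was separated from collected blood by centrifugation and analysed by LC/MS.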
# [8] = Tmax in Wistar Han rat at 300 mg/kg, po by LC/MS method; type: ADME, organism-based; details: in vivo; procedure, shortened: as §1
# [9] = target: T1, Nonstructural protein 5A (Hepatitis C virus) (UniProt Q5L478); assay: Inhibition of NS5A in HCV genotype 4a infected in HuH7 replicon cells assessed as decrease in viral replication after 3 days by RT-PCR method; type: cell-based; details: Hepatitis C virus subtype 4a
# T1 sequence (whole entry): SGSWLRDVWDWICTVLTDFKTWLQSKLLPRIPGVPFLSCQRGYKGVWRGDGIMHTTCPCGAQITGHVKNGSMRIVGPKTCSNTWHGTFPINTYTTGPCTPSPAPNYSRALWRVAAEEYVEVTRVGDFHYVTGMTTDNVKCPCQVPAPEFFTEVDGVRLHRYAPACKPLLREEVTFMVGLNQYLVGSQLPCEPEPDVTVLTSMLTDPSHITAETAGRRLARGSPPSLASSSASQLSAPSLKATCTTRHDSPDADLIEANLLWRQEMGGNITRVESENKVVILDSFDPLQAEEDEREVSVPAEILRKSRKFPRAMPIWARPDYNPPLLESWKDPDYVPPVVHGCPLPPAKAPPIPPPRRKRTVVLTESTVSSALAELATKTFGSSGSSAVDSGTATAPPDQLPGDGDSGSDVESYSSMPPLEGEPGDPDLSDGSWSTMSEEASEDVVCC
# [10] = Cmax in Wistar Han rat at 300 mg/kg, po by LC/MS method; type: ADME, organism-based; set-up: dose 300 mg/kg, route oral; details: in vivo; procedure, shortened: as §1
# [11] = Resistance ratio of EC90 for NS5A in HCV genotype 1b infected in HuH7 replicon cells to EC90 for NS5A in HCV genotype 1a infected in HuH7 replicon cells; type: cell-based
# [12] = Drug level in Wistar Han rat at 300 mg/kg, po measured at 24 hrs by LC/MS method; type: ADME, organism-based; details: in vivo, read-out: Drug uptake; procedure, shortened: as §1
# [13] = target: T1, Nonstructural protein 5A (Hepatitis C virus); assay: Inhibition of NS5A in HCV genotype 1b infected in HuH7 replicon cells assessed as decrease in viral replication after 3 days by RT-PCR method; type: cell-based; details: Hepatitis C virus subtype 1b
# [14] = tested on: T2, Nonstructural protein 5A (Hepatitis C virus), Q5L478 [Y93H]; assay: Inhibition of NS5A Y93H mutant in HCV genotype 1a infected in HuH7 replicon cells assessed as decrease in viral replication after 3 days by RT-PCR method; type: cell-based; details: Hepatitis C virus subtype 1a
# T2 sequence (whole entry): T1 sequence (whole entry) with Y93H
# [15] = MRT in Wistar Han rat at 300 mg/kg, po by LC/MS method; type: ADME, organism-based; details: in vivo; procedure, shortened: as §1
# [16] = Cmax in Wistar Han rat at 100 mg/kg, po by LC/MS method; type: ADME, organism-based; set-up: dose 100 mg/kg, route oral; details: in vivo; procedure, shortened: as §1
# [17] = Half life in Wistar Han rat at 2 mg/kg, iv by LC/MS method; type: ADME, organism-based; details: in vivo; procedure, shortened: as §3
# [18] = Cmax in Beagle dog at 5 mg/kg, po by LC/MS method; type: ADME, organism-based, Canis lupus familiaris; set-up: dose 5 mg/kg, route oral; details: in vivo
# Procedure, shortened: (§5)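 Beagle dogs, two animals per dosing group. Oral dose was given in 10% TWEEN. Blood was collected and spun to plasma, and plasma compound levels were measured by LC/MS.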
# [19] = AUC in Wistar Han rat at 100 mg/kg, po by LC/MS method; type: ADME, organism-based; details: in vivo; procedure, shortened: as §1
# [20] = Drug level in Beagle dog at 5 mg/kg, po measured at 24 hrs by LC/MS method; type: ADME, organism-based, Canis lupus familiaris; details: in vivo, read-out: Drug uptake; procedure, shortened: as §5
# [21] = Tmax in Wistar Han rat at 100 mg/kg, po by LC/MS method; type: ADME, organism-based; details: in vivo; procedure, shortened: as §1
# [22] = tested on: Hepatitis C virus subtype 1a; assay: Resistance ratio of EC90 for NS5A Y93H mutant in HCV genotype 1a infected in HuH7 replicon cells to EC90 for NS5A in HCV genotype 1a infected in HuH7 replicon cells; type: cell-based
# [23] = target: T1, Nonstructural protein 5A (Hepatitis C virus); assay: Inhibition of NS5A L31V mutant in HCV genotype 1a infected in HuH7 replicon cells assessed as decrease in viral replication after 3 days by RT-PCR method; type: cell-based; details: Hepatitis C virus subtype 1a
# [24] = MRT in Wistar Han rat at 100 mg/kg, po by LC/MS method; type: ADME, organism-based; details: in vivo; procedure, shortened: as §1
# [25] = target: T1, Nonstructural protein 5A (Hepatitis C virus); assay: Inhibition of NS5A in HCV genotype 1a infected in HuH7 replicon cells assessed as decrease in viral replication after 3 days by RT-PCR method; type: cell-based; details: Hepatitis C virus subtype 1a
# [26] = Tmax in Wistar Han rat at 10 mg/kg, po by LC/MS method; type: ADME, organism-based; details: in vivo; procedure, shortened: as §4
# [27] = MRT in Wistar Han rat at 10 mg/kg, po by LC/MS method; type: ADME, organism-based; details: in vivo; procedure, shortened: as §4
# [28] = Oral bioavailability in Beagle dog at 5 mg/kg by LC/MS method; type: ADME, organism-based, Canis lupus familiaris; details: in vivo; procedure, shortened: as §5
# [29] = AUC in Beagle dog at 5 mg/kg, po by LC/MS method; type: ADME, organism-based, Canis lupus familiaris; details: in vivo; procedure, shortened: as §5
# [30] = target: T1, Nonstructural protein 5A (Hepatitis C virus); assay: Inhibition of NS5A in HCV genotype 3a infected in HuH7 replicon cells assessed as decrease in viral replication after 3 days by RT-PCR method; type: cell-based; details: Hepatitis C virus subtype 3a
# [31] = AUC in Wistar Han rat at 10 mg/kg, po by LC/MS method; type: ADME, organism-based; details: in vivo; procedure, shortened: as §4
# [32] = Resistance ratio of EC90 for NS5A in HCV genotype 4a infected in HuH7 replicon cells to EC90 for NS5A in HCV genotype 1a infected in HuH7 replicon cells; type: cell-based
# [33] = Oral bioavailability in Wistar Han rat at 10 mg/kg by LC/MS method; type: ADME, organism-based; details: in vivo; procedure, shortened: as §4
# [34] = AUC in Wistar Han rat at 300 mg/kg, po by LC/MS method; type: ADME, organism-based; details: in vivo; procedure, shortened: as §1
# [35] = target: T1, Nonstructural protein 5A (Hepatitis C virus); assay: Inhibition of NS5A L31M mutant in HCV genotype 2b infected in HuH7 replicon cells assessed as decrease in viral replication after 3 days by RT-PCR method; type: cell-based; details: Hepatitis C virus subtype 2b
# [36] = Half life in Beagle dog at 1 mg/kg, iv by LC/MS method; type: ADME, organism-based, Canis lupus familiaris; details: in vivo; procedure, shortened: as §2
# [37] = Cmax in Wistar Han rat at 10 mg/kg, po by LC/MS method; type: ADME, organism-based; set-up: dose 10 mg/kg, route oral; details: in vivo; procedure, shortened: as §4
# [38] = target: Genome polyprotein (Hepatitis C virus genotype 3a (isolate NZL1) (HCV)) (UniProt Q81258); assay: Inhibition of NS5A in HCV genotype 3a NZL1 infected in HB1 replicon cells assessed as decrease in viral replication by TaqMan-based assay; type: cell-based
# [39] = target: Genome polyprotein (Hepatitis C virus genotype 1b (isolate Con1) (HCV)) (UniProt Q9WMX2); assay: Inhibition of NS5A in HCV genotype 1b Con1 infected in HB1 replicon cells assessed as decrease in viral replication by TaqMan-based assay; type: cell-based
# Genome polyprotein (Hepatitis C virus genotype 1b (isolate Con1) (HCV)), sequence (Q9WMX2 whole entry): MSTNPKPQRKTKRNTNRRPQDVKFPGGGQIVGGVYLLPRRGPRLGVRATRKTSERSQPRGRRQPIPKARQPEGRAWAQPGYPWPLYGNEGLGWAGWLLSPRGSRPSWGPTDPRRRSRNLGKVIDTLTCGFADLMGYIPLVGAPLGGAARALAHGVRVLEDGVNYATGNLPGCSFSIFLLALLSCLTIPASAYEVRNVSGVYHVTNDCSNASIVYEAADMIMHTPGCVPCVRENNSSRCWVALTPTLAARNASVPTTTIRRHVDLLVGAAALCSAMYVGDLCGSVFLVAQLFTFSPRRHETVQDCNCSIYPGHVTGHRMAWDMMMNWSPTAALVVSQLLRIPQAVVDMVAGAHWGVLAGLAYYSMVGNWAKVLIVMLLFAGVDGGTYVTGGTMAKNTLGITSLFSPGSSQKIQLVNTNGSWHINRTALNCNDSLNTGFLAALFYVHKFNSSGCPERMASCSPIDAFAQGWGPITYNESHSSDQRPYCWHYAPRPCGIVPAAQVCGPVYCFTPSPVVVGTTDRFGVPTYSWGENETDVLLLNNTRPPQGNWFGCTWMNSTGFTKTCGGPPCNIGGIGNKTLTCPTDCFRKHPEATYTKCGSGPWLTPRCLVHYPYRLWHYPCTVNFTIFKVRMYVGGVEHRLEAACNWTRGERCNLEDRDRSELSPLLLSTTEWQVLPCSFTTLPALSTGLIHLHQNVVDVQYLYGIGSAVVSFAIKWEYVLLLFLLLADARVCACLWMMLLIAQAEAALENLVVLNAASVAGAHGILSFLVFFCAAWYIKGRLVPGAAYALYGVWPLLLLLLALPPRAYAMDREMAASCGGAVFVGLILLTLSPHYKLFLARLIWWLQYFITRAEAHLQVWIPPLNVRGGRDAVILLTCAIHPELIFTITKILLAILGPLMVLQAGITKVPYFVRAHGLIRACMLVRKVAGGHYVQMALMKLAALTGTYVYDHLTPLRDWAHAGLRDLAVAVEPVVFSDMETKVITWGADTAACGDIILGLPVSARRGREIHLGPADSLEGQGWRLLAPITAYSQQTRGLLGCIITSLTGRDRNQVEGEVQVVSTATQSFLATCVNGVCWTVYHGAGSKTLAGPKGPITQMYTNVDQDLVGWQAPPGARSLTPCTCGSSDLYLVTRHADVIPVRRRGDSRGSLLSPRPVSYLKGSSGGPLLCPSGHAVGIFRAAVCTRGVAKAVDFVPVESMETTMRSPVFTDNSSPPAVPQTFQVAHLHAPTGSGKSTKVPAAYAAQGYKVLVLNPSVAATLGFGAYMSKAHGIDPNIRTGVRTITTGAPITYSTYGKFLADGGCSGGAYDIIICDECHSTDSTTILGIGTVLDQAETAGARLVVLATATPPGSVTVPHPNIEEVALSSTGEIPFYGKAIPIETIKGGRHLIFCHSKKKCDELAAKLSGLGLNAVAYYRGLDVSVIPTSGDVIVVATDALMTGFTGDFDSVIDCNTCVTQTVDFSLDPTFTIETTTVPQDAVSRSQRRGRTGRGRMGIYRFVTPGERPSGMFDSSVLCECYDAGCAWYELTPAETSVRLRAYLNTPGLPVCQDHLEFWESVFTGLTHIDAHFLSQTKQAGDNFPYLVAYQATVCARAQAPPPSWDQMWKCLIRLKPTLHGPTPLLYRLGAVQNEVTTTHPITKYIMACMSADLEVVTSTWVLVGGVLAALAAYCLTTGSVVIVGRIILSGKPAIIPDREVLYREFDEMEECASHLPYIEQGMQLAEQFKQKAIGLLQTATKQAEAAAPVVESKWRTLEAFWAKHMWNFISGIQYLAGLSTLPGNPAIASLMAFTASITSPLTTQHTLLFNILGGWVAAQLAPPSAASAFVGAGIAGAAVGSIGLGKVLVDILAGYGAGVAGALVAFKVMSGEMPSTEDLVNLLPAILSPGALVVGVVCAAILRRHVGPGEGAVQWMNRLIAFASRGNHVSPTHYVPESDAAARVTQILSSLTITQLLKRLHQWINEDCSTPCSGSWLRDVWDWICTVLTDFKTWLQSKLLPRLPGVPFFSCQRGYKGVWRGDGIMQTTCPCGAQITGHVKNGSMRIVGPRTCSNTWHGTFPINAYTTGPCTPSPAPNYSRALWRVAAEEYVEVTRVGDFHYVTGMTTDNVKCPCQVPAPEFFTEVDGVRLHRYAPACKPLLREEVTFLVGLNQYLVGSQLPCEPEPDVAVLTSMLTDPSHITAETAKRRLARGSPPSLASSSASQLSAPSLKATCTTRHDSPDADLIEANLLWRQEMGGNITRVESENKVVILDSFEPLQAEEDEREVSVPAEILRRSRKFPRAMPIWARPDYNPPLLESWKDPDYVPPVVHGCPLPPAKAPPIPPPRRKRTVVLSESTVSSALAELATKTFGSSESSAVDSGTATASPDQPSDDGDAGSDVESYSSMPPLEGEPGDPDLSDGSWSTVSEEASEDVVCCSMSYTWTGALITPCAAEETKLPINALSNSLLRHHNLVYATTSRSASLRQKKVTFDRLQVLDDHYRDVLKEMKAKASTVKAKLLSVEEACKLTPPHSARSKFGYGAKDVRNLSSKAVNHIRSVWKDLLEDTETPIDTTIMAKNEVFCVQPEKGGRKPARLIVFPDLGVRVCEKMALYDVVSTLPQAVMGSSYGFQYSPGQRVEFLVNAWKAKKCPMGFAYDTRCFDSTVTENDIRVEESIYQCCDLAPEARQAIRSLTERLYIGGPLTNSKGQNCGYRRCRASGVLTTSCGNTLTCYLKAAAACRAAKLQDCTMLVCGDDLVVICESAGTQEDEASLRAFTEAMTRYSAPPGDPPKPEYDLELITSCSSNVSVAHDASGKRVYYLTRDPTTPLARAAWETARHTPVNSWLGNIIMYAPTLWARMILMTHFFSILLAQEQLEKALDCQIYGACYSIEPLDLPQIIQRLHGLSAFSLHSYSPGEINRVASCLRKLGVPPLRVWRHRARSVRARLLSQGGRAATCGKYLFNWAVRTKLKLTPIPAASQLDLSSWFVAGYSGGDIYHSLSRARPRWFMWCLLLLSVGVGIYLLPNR
smiles,measurement,setting,value
COC(=O)N[C@H](C(=O)N1CCC[C@H]1c1ncc(-c2cc(F)c3c(c2)O[C@@H](c2ccc(C4CC4)s2)n2c-3cc3cc(-c4cnc([C@@H]5CCCN5C(=O)[C@@H](NC(=O)OC)C5CCOCC5)[nH]4)ccc32)[nH]1)C(C)C,concentration at 24 h,[1],11 nM
same,Ratio,[2],< 10
same,Ratio,[3],< 10
same,clearance,[4],4 mL/min/kg
same,clearance,[5],18 mL/min/kg
same,Ratio,[6],< 10
same,concentration at 24 h,[7],2 to 1000 nM
same,Tmax,[8],4 h
same,EC90,[9],5 pM
same,Cmax,[10],360 nM
same,Ratio,[11],< 10
same,concentration at 24 h,[12],32 nM
same,EC90,[13],5 pM
same,EC90,[14],0.018 nM
same,MRT,[15],9.9 h
same,Cmax,[16],200 nM
same,half-life,[17],240 min
same,Cmax,[18],460 nM
same,AUC,[19],1.64 µM·h
same,concentration at 24 h,[20],22 nM
same,Tmax,[21],4 h
same,Ratio,[22],< 10
same,EC90,[23],6 pM
same,MRT,[24],8.3 h
same,EC90,[25],4 pM
same,Tmax,[26],3 h
same,MRT,[27],7.9 h
same,bioavailability,[28],11%
same,AUC,[29],2.61 µM·h
same,EC90,[30],8 pM
same,AUC,[31],0.14 to 0.29 µM·h
same,Ratio,[32],< 10
same,bioavailability,[33],3.1%
same,AUC,[34],3.99 µM·h
same,EC90,[35],0.014 nM
same,half-life,[36],252 min
same,Cmax,[37],0.034 to 20 µM
COC(=O)N[C@H](C(=O)N1CCC[C@H]1c1nc(-c2ccc3c(c2)O[C@@H](c2ccccc2)n2c-3cc3cc(-c4c[nH]c([C@@H]5CCCN5C(=O)[C@@H](NC(=O)OC)C(C)C)n4)ccc32)c[nH]1)C(C)C,EC90,[38],0.12 nM
same,EC90,[39],6 pM
